Assay [1] addresses Tyrosine-protein kinase Lck (Homo sapiens, UniProt P06239). In words: Inhibition of human p56 lck.
The target of assay [2] is cAMP-dependent protein kinase (PKA) (Homo sapiens, UniProt P22694+P17612+P22612). In words: Inhibition of human neutrophil protein kinase A (PKA). The class given is protein assay.
Assay [3] in a line: Inhibition of human platelet protein kinase C (PKC).
Another assay addresses Protein kinase C (PKC). In words: Inhibition of protein kinase C (PKC) of rat brain.
The target in assay [4] is Protein kinase C, PKC; classical (Rattus norvegicus, UniProt P05696+P68403+P63319). In words: Inhibition of protein kinase C was evaluated as Inhibitory concentration. The class given is protein assay. In outline:
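Rat brain PKC; procedure as in earlier work; triplicate points per assay; IC50 is the mean of at least two independent assays.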

Assay [5] is described as follows: Inhibition of protein kinase A was evaluated as Inhibitory concentration. In outline:
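PKA from bovine heart; procedure as in earlier work; triplicate points per assay; IC50 is the mean of at least two independent assays.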

Assay [6] in a line: Inhibition of human neutrophil protein kinase C (PKC).
Another assay is filed under the species Homo sapiens. In words: Inhibition of TPA-stimulated 47-kDa protein phosphorylation in platelets. The class given is functional. In outline:
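Procedure as in earlier work; TPA-stimulated 47-kDa protein phosphorylation in platelets; triplicate points per assay; IC50 is the mean of at least three independent assays.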

A short description of assay [7]: (§1) Inhibition of rabbit muscle phosphorylase kinase (PhK). More on the design: species or system Oryctolagus cuniculus.
A short description of assay [8]: Antagonistic effect on allogenic mixed lymphocyte reaction. The format is functional. Put shortly: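 Allogeneic mixed lymphocyte reaction run by a published method; triplicate points per assay; IC50 is the mean of at least three independent assays.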
The target in assay [9] is Proto-oncogene tyrosine-protein kinase Src (Homo sapiens, UniProt P12931). In words: Inhibition of human p60 c-src. Put shortly:
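Human p60c-src (20 units) with angiotensin II substrate (60 µg), 10 µM [γ-32P]ATP, 10 mM MgCl2, in 50 mM HEPES, 0.1 mM EDTA, 0.015% Brij 35, pH 7.5; final DMSO 10%. Incubated 60 min at 30 °C, stopped with 40 mM EDTA. Aliquots spotted on phosphocellulose paper, washed with orthophosphoric acid, counted by liquid scintillation.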

A short description of assay [10]: Inhibition of rat liver casein kinase II.
Assay [11] has as its target Protein kinase C, PKC; classical/novel. In words: Antagonistic effect on TPA-stimulated CD3 down-regulation in T-cells. The class given is functional. In outline:
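Procedure as in earlier work; TPA-stimulated CD3 down-regulation in T-cells; triplicate points per assay; IC50 is the mean of at least two independent assays.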

Assay [12] is described as follows: as §1. The arrangement: species or system Oryctolagus cuniculus. In outline: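 Rabbit muscle phosphorylase kinase; procedure as in earlier work; triplicate points per assay; IC50 is the mean of at least two independent assays.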
This is another data set of the same source.

Bounds are passed on as bounds.

Sequence of Proto-oncogene tyrosine-protein kinase Src (P12931 2-536 limits assumed): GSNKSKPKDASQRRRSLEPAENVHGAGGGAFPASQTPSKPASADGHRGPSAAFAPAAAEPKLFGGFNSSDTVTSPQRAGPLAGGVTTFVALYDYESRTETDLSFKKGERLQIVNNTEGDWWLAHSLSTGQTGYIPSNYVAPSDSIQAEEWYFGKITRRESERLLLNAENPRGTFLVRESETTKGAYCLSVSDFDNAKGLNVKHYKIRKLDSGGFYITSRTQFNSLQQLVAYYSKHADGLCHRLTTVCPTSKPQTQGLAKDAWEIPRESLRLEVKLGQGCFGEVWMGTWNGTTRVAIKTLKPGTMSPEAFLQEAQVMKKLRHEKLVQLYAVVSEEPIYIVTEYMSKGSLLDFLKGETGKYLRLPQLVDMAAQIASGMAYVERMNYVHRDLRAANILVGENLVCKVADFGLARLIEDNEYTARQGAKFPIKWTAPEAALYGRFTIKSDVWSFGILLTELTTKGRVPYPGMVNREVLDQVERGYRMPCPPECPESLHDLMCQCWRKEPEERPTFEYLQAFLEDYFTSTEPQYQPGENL
Sequence of Tyrosine-protein kinase Lck (P06239 whole entry): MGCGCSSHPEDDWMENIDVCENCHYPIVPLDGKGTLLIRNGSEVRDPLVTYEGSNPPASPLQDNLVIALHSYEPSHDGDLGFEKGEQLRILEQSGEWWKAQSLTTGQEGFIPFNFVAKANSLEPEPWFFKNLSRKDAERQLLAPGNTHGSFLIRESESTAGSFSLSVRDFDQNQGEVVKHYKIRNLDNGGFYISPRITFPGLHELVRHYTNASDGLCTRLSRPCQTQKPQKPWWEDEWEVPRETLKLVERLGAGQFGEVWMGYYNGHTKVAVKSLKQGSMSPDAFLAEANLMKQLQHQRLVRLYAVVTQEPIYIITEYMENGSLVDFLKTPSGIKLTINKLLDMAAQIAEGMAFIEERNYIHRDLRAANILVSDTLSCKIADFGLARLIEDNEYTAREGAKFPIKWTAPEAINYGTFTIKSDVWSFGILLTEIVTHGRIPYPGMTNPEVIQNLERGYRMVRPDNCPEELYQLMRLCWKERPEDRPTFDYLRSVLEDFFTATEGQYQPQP

One may read the IC50 as the midpoint of a concentration-inhibition curve. Take `CN(C)CC1CCn2c(c(C3=C(c4cn(C)c5ccccc45)C(=O)NC3=O)c3ccccc32)C1.Cl` (stereo not drawn): the IC50 in assay [1] is above 100000 nM; in assay [2], 5900 nM; in assay [3], 45 nM; at Protein kinase C (PKC) it was 42 nM; in [4] it was 42 nM; in assay [5] it was 8600 nM. In addition, the IC50 in assay [6] was 32 nM; in the assay filed under Homo sapiens, 950 nM; in [7] it was 1100 nM; in assay [8], 540 nM; in assay [9] it was above 100000 nM; in assay [10] it was above 100000 nM.

For `Cn1cc(C2=C(c3c4n(c5ccccc35)CCCC(CN)C4)C(=O)NC2=O)c2ccccc21` (stereo not drawn), the IC50 in assay [4] turned out to be 272 nM; in assay [5], 34000 nM.

As to `CN[C@@H]1C[C@H]2O[C@@](C)([C@@H]1OC)n1c3ccccc3c3c4c(c5c6ccccc6n2c5c31)C(=O)NC4` [STAUROSPORINE], the IC50 in [6] was 2.5 nM.

For `Cn1cc(C2=C(c3c4n(c5ccccc35)CCCCC4)C(=O)NC2=O)c2ccccc21`, the IC50 in assay [4] was 450 nM; in [5], above 100000 nM.

`Cn1cc(C2=C(c3c4n(c5ccccc35)CCC(N)C4)C(=O)NC2=O)c2ccccc21` (stereo not drawn): the IC50 worked out at 110 nM in assay [4] and 3300 nM in assay [5].

As to `CNCC1CCn2c(c(C3=C(c4cn(C)c5ccccc45)C(=O)NC3=O)c3ccccc32)C1.Cl` (stereo not drawn), the IC50 is 9.8 nM in assay [4] and 4800 nM in assay [5].

Turning to `Cn1cc(C2=C(c3c4n(c5ccccc35)CCC(C[N+](C)(C)C)C4)C(=O)NC2=O)c2ccccc21` (stereo not drawn), the IC50 in [4] was found to be 49 nM; in [5] it was 92500 nM.

For the molecule `Cn1cc(C2=C(c3c4n(c5ccccc35)CCC(N)CC4)C(=O)NC2=O)c2ccccc21` (stereo not drawn), the figures for the IC50 in [4] and in [5] were 100 nM and 2400 nM, respectively.

`Cn1cc(C2=C(c3c4n(c5ccccc35)CCC4)C(=O)NC2=O)c2ccccc21`: the IC50 came to 210 nM in assay [4] and 68000 nM in assay [5].

As for `Cn1cc(C2=C(c3c4n(c5ccccc35)CCCC4)C(=O)NC2=O)c2ccccc21`, the IC50 in assay [4] turned out to be 155 nM; in assay [5], 23000 nM.

For `Cn1cc(C2=C(c3c4n(c5ccccc35)CCC(CN)CC4)C(=O)NC2=O)c2ccccc21` (stereo not drawn), the results for the IC50 in assay [4] and in [5] were 16.5 nM and 2600 nM, respectively.

`Cn1cc(C2=C(c3c4n(c5ccccc35)CCC(CN)C4)C(=O)NC2=O)c2ccccc21` (stereo not drawn): the IC50 was above 100000 nM in assay [1]; 600 nM in assay [11]; 1200 nM in assay [2]; 12 nM in [3]; 7.6 nM on Protein kinase C (PKC); 7.6 nM in assay [4]. The IC50 in assay [12] was 1300 nM; in assay [5], 2800 nM; in assay [6], 4.8 nM; in the assay filed under Homo sapiens, 460 nM; in assay [8] it was 470 nM; in [9], above 100000 nM. This molecule returned an IC50 in assay [10] above 100000 nM.

Molecule `Cn1cc(C2=C(c3cn(CCCN)c4ccccc34)C(=O)NC2=O)c2ccccc21` showed an IC50 in assay [4] of 75 nM.

In the case of `Cn1cc(C2=C(c3c4n(c5ccccc35)CC(CN)C4)C(=O)NC2=O)c2ccccc21` (stereo not drawn), the IC50 in [4] came to 14 nM; in assay [5], 3900 nM.

On to `Cn1cc(C2=C(c3c4n(c5ccccc35)CC(CN)CC4)C(=O)NC2=O)c2ccccc21` (stereo not drawn), for which the IC50 in assay [4] is 15 nM; in assay [5], 1100 nM.

As for `Cl.Cn1cc(C2=C(c3c4n(c5ccccc35)CC(CCN)CC4)C(=O)NC2=O)c2ccccc21` (stereo not drawn), the IC50 in assay [4] is 23 nM; in assay [5] it was 4500 nM.

With `Cn1cc(C2=C(c3c4n(c5ccccc35)CCC(CCN)C4)C(=O)NC2=O)c2ccccc21` (stereo not drawn), the IC50 worked out at 47 nM in [4] and 24000 nM in [5].

For `Cn1cc(C2=C(c3c4n(c5ccccc35)CC[C@@H](CN)C4)C(=O)NC2=O)c2ccccc21`, the results for the IC50 in [4] and in assay [5] were 10 nM and 900 nM, respectively.

Turning to `Cn1cc(C2=C(c3c4n(c5ccccc35)CC(CN)CCC4)C(=O)NC2=O)c2ccccc21` (stereo not drawn), the figures for the IC50 in assay [4] and in assay [5] were 400 nM and 12800 nM, respectively.

On to `Cn1cc(C2=C(c3c4n(c5ccccc35)CCNC4)C(=O)NC2=O)c2ccccc21`, for which the IC50 in assay [4] amounted to 540 nM; in [5], 3200 nM.

Take `Cn1cc(C2=C(c3c4n(c5ccccc35)CC[C@H](CN)C4)C(=O)NC2=O)c2ccccc21`: the IC50 in assay [4] turned out to be 4.1 nM; in [5], 12100 nM.

As for `Cn1cc(C2=C(c3c4n(c5ccccc35)CC(N)CC4)C(=O)NC2=O)c2ccccc21` (stereo not drawn), the IC50 is 135 nM in [4] and 4100 nM in [5].
